The values that follow come from paper PMC7931189 (ACS Omega, 2021).

Test [1] concerns human colorectal carcinoma cells (HCT-116). The experiment in a line: Antiproliferative activity by the MTT assay, HCT-116. It counts as cell-based. The note with it: for IC50: Homo sapiens, HCT-116, 48 h, read-out: IC50 HCT-116; for inhibitory action on HCT-116 cells: MTT, 48 h post treatment, result in words. The procedure, abridged:
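HCT-116 cells grown in DMEM with L-glutamine, fetal bovine serum, selenium chloride and penicillin-streptomycin; exposed to test compound at 0.06–0.7 mg/mL for 48 h, untreated wells as control. MTT (5.0 mg/mL) added for 4 h, then DMSO; absorbance read at 570 nm. Percent viability calculated relative to control; one-way ANOVA with Student's t-test for p-values.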
A general note: Tetrazolium dyes change colour on reduction, which living cells bring about.

Test [2] relates to HCT-116 cells. As to the kind of experiment: Nuclear DNA staining. It counts as cell-based, human. The note with it: 0.1 mg/mL, 48 h, compared to nontreated control. The procedure, abridged:
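HCT-116 cells exposed to test compound at 0.1 mg/mL for 48 h alongside untreated controls. Cells then fixed in 4% paraformaldehyde, permeabilised with Triton X-100 in PBS and stained with DAPI. Nuclei imaged by confocal scanning microscopy at 200× magnification and scored for loss of staining, condensation and disintegration.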

What is called IC50 is the concentration that inhibits the measured activity by half.

“Also recorded” adds a separate entry of the source.

On to `CN(C)c1ccc(C=NNC(=O)C(C)(C)C(O)c2ccc(Cl)cc2)cc1` (stereo not shown) [compound 3, 3-(4-chlorophenyl)-N′-(4-(dimethylamino)benzylidene)-3-hydroxy-2,2-dimethylpropanehydrazide], for which, in test [1], the half-inhibitory concentration (IC50) came to 267 ± 30 µM and the “inhibitory action on HCT-116 cells” value is “showed inhibitory activities”. The “nuclear staining / nuclear disintegration of DAPI stained HCT-116 cells” value in test [2] is recorded as “significant loss (arrows) of staining; also recorded: significant loss of nuclear staining”.
On to `CC(C)(C(=O)O)C(O)c1ccc(Cl)cc1` (stereo not shown) [compound 1, 3-(4-chlorophenyl)-3-hydroxy-2,2-dimethylpropanoic acid], for which, in test [1], the half-inhibitory concentration (IC50) was 1270 ± 40 µM and the “inhibitory action on HCT-116 cells” value is listed as “showed inhibitory activities”.
As to `CC(C)(C(=O)NN)C(O)c1ccc(Cl)cc1` (stereo not shown) [compound 2, 3-(4-chlorophenyl)-3-hydroxy-2,2-dimethylpropanehydrazide], in test [1], the IC50 is 1650 ± 60 µM and the “inhibitory action on HCT-116 cells” value was “showed inhibitory activities”.
